Measured values from different studies.
Lines come from different studies, so protocols differ.
Target: Serine/threonine-protein kinase SIK1 (SIK1, Homo sapiens, UniProt P57059)

For `CN(c1nccc(-c2cnn3ncccc23)n1)C1CC1`, the remaining binding was 100% (binding; 1 µM).
With `Cc1ccc(C(=O)Nc2ccc(CN3CCN(C)CC3)c(C(F)(F)F)c2)cc1C#Cc1cnc2cccnn12` the remaining activity was 57% (enzyme activity; inhibitor; 23.5 nM).
With `Cc1cc(NC(=O)c2cccc3cc(-c4cccc5[nH]nc(N)c45)ccc23)ccc1F` the activity vs control was 103% (enzyme activity; inhibitor; 0.1 µM).
`Cc1cnn2ncc(-c3ccnc(N(C)C)n3)c2c1` gave a remaining binding of 100% (binding; 1 µM).
For `O=C(Nc1cnn(-c2csc(C(=O)NC3COC3)c2)c1)Nc1c(F)cccc1Cl`, the remaining activity was 98.3% (enzyme activity; inhibitor; 5 µM).
`CC(C)(C)c1nc2c(s1)c1nc(N)ncc1c1ccc(NS(=O)(=O)c3c(F)cccc3F)c(F)c12` has a remaining activity of 90% (enzyme activity; inhibitor; radiometric; 1 µM).
For `Cc1ccc(Nc2nccc(N(C)c3ccc4c(C)n(C)nc4c3)n2)cc1S(N)(=O)=O`, the inhibition was 13% (enzyme activity; inhibitor; 0.3 µM).
`O=C(Nc1cnn(-c2csc(C(=O)NC3COC3)c2)c1)Nc1ccccc1Cl` gave a remaining activity of 102% (enzyme activity; inhibitor; 5 µM).
`CC(C)(O)[C@H]1CC[C@H](Nc2ccc3ncc(-c4cccc(C(F)(F)F)c4)n3n2)CC1` gave a remaining activity of 62.8% (enzyme activity; inhibitor; 1 µM).
With `COc1cc(Cl)c(C(=O)N[C@@H](CN[C@H]2CC[C@@H](N)CC2)Cc2ccc(C#N)cc2)cc1-c1ccc(CN[C@H](C)c2ccc(C)cc2)o1` the remaining activity was 97% (enzyme activity; inhibitor; 1 µM).
`CN(CCCC(F)(F)F)c1nccc(-c2cnn3ncccc23)n1` gave a remaining binding of 100% (binding; 1 µM).
With `Cc1cnc(NC2CCOCC2)nc1-n1cnc(C(=O)NC(CN)c2cc(F)cc(Cl)c2)c1` (centres unmarked) the remaining activity was 109% (enzyme activity; inhibitor; radiometric; 1 µM).
`CCN1CCN(Cc2ccc(NC(=O)c3ccc(C)c(Oc4ccnc5[nH]ccc45)c3)cc2C(F)(F)F)CC1` gave an inhibition of -51.3% (target engagement in cells; inhibitor; chemoproteomics; Huh-7; 1 µM).
With `CC(C)(C)c1nc(-c2cccc(NS(=O)(=O)c3c(F)cccc3F)c2F)c(-c2ccnc(N)n2)s1` the remaining activity was 98% (enzyme activity; inhibitor; radiometric; 1 µM).
